Legend:
[1] = target: Vascular endothelial growth factor receptor 2 (Homo sapiens, UniProt P35968); experiment: Inhibition of VEGFR2 by microplate scintillation counting
[2] = target: T1, Aurora kinase A (Homo sapiens, UniProt O14965); experiment: Inhibition of Aurora-A by microplate scintillation counting
T1 sequence (O14965 whole entry): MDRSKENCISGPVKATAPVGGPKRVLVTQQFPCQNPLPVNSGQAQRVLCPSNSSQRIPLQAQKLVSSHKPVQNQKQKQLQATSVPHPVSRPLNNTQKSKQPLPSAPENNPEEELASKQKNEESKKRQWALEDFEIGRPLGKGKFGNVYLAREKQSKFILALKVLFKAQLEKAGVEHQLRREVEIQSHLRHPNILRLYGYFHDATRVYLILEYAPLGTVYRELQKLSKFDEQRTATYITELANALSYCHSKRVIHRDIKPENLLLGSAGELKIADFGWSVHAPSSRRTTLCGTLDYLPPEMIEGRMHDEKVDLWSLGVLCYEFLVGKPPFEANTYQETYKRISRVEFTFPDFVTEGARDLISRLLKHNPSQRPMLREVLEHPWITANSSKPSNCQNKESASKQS
Summary of the method: (§1)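 Substrates: tetra(LRRWSLG) for Aurora A/B; poly(Ala,Glu,Lys,Tyr)6:2:5:1 for PDGFRβ; poly(Glu,Tyr)4:1 for TIE2 and VEGFR2. Stopped with 2% H3PO4.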

[3] = target: Aurora kinase B (Homo sapiens, UniProt Q96GD4); experiment: Inhibition of Aurora-B by microplate scintillation counting; summary of the method: as §1
[4] = target: T2, Epidermal growth factor receptor (Homo sapiens, UniProt P00533); experiment: Inhibition of wild type EGF-R by microplate scintillation counting
T2 sequence (P00533 whole entry): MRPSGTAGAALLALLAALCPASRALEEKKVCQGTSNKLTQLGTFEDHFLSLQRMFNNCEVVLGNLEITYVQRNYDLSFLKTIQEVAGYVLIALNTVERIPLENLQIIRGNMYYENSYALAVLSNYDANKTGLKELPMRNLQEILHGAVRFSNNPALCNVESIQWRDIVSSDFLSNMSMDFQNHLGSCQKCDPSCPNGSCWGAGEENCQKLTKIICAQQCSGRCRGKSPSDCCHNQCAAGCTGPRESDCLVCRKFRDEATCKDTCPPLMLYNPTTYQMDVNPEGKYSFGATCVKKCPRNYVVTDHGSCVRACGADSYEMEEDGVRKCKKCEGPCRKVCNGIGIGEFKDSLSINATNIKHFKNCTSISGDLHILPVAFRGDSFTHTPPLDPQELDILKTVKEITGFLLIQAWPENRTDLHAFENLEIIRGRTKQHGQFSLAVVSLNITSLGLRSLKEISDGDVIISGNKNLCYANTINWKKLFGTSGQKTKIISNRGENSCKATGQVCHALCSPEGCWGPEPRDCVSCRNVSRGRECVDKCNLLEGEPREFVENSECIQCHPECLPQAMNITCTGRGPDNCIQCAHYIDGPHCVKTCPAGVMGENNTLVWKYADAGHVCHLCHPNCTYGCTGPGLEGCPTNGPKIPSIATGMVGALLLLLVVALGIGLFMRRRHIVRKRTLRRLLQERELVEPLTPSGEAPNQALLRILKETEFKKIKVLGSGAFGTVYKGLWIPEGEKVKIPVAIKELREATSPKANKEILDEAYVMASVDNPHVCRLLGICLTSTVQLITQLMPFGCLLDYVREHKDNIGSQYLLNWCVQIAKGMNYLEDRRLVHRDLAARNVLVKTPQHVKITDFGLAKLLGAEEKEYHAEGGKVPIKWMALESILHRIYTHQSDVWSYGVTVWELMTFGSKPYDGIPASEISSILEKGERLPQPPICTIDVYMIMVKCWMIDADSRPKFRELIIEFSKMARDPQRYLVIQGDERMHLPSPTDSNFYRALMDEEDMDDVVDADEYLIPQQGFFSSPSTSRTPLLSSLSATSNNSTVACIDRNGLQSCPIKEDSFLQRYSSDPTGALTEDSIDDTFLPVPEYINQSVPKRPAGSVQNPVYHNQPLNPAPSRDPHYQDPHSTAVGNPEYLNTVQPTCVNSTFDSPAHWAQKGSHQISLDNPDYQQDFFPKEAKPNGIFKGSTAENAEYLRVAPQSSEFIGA

[5] = target: T3, Angiopoietin-1 receptor (Homo sapiens, UniProt Q02763); experiment: Inhibition of TIE2 by microplate scintillation counting
T3 sequence (Q02763 whole entry): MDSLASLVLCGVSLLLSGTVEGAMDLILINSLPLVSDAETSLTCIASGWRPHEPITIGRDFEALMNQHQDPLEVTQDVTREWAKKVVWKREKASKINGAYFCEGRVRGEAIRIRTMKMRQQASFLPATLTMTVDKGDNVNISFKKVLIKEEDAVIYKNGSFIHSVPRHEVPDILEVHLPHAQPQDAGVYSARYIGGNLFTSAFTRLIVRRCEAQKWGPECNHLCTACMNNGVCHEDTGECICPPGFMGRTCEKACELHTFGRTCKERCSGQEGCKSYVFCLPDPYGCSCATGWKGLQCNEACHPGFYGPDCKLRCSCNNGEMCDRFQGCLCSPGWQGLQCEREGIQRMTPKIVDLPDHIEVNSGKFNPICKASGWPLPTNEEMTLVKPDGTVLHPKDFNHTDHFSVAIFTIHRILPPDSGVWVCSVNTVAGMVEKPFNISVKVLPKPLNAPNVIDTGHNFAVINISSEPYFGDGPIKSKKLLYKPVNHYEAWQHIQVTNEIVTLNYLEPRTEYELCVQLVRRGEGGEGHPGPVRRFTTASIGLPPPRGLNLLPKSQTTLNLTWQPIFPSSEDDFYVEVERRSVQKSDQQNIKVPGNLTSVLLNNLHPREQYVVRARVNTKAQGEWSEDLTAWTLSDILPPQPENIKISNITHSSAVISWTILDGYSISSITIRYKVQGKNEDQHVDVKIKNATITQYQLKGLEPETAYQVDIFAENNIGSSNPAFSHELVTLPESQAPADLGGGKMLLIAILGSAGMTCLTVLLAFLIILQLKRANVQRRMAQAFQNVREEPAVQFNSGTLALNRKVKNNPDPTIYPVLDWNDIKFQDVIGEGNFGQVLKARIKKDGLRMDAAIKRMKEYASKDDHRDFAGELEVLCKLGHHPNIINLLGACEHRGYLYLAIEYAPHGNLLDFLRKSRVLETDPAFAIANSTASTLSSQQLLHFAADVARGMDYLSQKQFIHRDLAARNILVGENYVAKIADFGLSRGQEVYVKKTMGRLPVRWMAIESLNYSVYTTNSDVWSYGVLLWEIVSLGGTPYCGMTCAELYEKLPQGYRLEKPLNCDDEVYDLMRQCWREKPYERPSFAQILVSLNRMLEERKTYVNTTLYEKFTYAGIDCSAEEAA

[6] = target: Vascular endothelial growth factor receptor 3 (Homo sapiens, UniProt P35916); experiment: Inhibition of VEGFR3 by microplate scintillation counting
Summary of the method: (§2)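 Radiometric FlashPlate assay using recombinant kinase (10–200 ng/well) with poly(Glu,Tyr)4:1 substrate. Buffer: 60 mM HEPES-NaOH pH 7.5, 3 mM MgCl2, 3 mM MnCl2, 3 µM orthovanadate, 1.2 mM DTT, PEG 20000, 1 µM [γ-33P]-ATP. Run 80 min at 30 °C, stopped with H3PO4, and 33P incorporation counted.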

[7] = target: Platelet-derived growth factor receptor beta (Homo sapiens, UniProt P09619); experiment: Inhibition of PDGFRbeta by microplate scintillation counting; summary of the method: as §1
Sequence of Platelet-derived growth factor receptor beta (P09619 whole entry): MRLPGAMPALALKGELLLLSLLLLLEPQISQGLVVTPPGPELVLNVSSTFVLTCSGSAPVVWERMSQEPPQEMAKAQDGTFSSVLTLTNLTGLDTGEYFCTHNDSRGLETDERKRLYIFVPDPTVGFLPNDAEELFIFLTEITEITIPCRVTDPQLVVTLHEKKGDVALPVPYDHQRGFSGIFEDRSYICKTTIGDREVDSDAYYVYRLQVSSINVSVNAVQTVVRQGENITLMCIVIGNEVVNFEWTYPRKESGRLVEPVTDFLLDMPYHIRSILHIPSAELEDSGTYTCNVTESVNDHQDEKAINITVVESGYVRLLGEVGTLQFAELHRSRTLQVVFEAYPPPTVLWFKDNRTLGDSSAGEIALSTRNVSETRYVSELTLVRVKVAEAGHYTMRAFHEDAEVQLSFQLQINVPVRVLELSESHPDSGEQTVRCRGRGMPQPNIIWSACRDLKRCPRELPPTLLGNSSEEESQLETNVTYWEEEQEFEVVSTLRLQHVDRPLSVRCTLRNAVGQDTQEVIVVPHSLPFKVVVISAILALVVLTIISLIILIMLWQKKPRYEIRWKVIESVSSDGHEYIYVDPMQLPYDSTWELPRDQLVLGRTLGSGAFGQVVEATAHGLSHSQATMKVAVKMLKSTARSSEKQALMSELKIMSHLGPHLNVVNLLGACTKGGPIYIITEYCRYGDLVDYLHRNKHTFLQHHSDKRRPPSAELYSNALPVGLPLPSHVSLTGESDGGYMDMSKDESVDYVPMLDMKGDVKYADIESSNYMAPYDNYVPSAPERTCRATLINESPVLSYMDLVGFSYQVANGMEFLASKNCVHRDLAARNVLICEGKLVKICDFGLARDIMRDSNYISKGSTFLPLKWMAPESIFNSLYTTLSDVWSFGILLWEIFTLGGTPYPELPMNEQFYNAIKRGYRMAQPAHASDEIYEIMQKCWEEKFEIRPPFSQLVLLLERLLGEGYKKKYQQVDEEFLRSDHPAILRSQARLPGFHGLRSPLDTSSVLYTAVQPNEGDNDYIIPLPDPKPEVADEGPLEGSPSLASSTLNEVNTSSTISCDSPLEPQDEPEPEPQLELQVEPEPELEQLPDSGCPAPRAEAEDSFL

[8] = target: Receptor tyrosine-protein kinase erbB-2 (Homo sapiens, UniProt P04626); experiment: Inhibition of ERBB2 by microplate scintillation counting; summary of the method: as §2
[9] = target: T3, Angiopoietin-1 receptor; experiment: Inhibition of TIE2 in human HCT116 cells by cellular phosphorylation assay; assay type: cell-based, HCT-116
Summary of the method: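 TIE2 autophosphorylation in cells expressing the receptor. Compound was applied, cells were stimulated, then lysed with phosphoprotein levels preserved. Phosphorylation was quantified by sandwich ELISA with a receptor-specific capture antibody and anti-phosphotyrosine antibody, relative to the stimulated high control.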

[10] = target: T2, Epidermal growth factor receptor; experiment: Inhibition of EGFR in human HCT116 cells by cellular phosphorylation assay

Sequence of Vascular endothelial growth factor receptor 2 (P35968 whole entry): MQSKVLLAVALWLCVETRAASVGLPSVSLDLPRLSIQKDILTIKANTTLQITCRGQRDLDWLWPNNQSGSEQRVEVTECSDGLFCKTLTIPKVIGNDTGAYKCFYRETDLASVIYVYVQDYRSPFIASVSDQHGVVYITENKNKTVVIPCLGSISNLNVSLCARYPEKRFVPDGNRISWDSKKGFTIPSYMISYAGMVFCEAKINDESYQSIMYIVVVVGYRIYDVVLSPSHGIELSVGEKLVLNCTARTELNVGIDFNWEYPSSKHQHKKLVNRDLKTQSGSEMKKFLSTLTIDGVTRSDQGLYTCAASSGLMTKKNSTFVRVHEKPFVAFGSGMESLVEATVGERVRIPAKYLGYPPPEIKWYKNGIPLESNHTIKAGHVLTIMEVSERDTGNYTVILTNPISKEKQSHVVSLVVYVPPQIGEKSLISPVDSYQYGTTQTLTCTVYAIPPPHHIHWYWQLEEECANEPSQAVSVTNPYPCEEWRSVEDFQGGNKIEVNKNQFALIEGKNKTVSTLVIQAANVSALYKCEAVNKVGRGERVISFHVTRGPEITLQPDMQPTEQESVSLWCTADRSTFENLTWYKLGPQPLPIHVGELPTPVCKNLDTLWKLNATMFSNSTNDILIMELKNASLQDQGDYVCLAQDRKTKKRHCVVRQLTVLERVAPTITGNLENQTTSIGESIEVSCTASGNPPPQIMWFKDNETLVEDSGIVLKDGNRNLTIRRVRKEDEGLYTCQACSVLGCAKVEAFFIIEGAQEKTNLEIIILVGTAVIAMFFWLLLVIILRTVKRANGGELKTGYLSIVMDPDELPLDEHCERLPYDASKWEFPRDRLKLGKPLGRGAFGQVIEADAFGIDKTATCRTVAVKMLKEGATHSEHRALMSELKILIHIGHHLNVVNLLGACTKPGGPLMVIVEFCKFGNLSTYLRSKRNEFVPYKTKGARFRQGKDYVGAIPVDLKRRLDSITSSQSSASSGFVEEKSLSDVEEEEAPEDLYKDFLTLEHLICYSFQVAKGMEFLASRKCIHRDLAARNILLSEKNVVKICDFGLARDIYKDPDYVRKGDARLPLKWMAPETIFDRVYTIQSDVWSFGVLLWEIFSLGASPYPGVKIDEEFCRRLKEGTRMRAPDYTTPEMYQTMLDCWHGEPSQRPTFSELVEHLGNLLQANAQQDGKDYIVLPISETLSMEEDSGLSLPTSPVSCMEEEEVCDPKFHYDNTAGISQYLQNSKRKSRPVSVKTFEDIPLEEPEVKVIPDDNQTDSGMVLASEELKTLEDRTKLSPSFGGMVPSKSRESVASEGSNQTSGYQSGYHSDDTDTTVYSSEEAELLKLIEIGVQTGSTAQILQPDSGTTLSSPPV

SMILES	IC50 [1] [nM]	IC50 [2] [nM]	IC50 [3] [nM]	IC50 [4] [nM]	IC50 [5] [nM]	IC50 [6] [nM]	IC50 [7] [nM]	IC50 [8] [nM]	EC50 [9] [nM]	EC50 [10] [nM]
COc1cc(-c2nc3ccccc3s2)ccc1Nc1ncnc2cc(OC)c(OC)cc12	> 10000	> 10000	> 10000	63						
COc1cc2c(Nc3ccc(-c4nc5ccccc5s4)cc3)ncnc2cc1OCCCN1CCN(C)CC1	12	14	60	46	54	69	1400	100		
COc1cc2c(Nc3ccc(-c4nc5cc(Cl)ccc5s4)cc3)ncnc2cc1OCCCN1CCN(C)CC1	610	24	62	> 10000	510	1300	> 10000	> 10000	> 10000	> 10000
COc1cc2c(Nc3ccc(-c4nc5ccccc5s4)c(F)c3)ncnc2cc1OCCCN1CCN(C)CC1	44	9	27	430	9	210	2100	300	> 10000	> 10000
COc1cc2c(Nc3ccc(-c4nc5ccccc5s4)c(OC)c3)ncnc2cc1OCCCN1CCN(C)CC1	1200	120	300	2	110	7100	2100	5	> 10000	9400
COc1cc2c(Nc3ccc(-c4nc5ccccc5s4)cc3C)ncnc2cc1OCCCN1CCN(C)CC1		340	440		38	340	6700	490		
COc1cc2c(Nc3ccc(-c4nc5ccccc5s4)c(O)c3)ncnc2cc1OCCCN1CCN(C)CC1	380	91	59	110	120	520	4500	780	> 10000	33000
COc1cc2ncnc(Nc3ccc(-c4nc5ccccc5s4)c(F)c3)c2cc1OCCCN1CCN(C)CC1		200	670	2300	3100		8700	> 10000		
COc1cc(-c2nc3ccccc3s2)ccc1Nc1ncnc2cc(OCCCN3CCN(C)CC3)c(OC)cc12	3300	65	90	> 10000	330	1700	5100	> 10000	> 10000	> 10000
COc1cc2c(Nc3ccc(-c4nc5ccccc5s4)c(C)c3)ncnc2cc1OCCCN1CCN(C)CC1	350	230	260		68	1500	7900			
COc1cc2ncnc(Nc3ccc(-c4nc5ccccc5s4)cc3O)c2cc1OCCCN1CCN(C)CC1		800	800	230	880		> 10000	2300		
COc1cc2ncnc(Nc3ccc(-c4nc5ccccc5s4)c(O)c3)c2cc1OCCCN1CCN(C)CC1		300	640	3300	5300		10000	> 10000		
COc1cc2ncnc(Nc3ccc(-c4nc5cc(C(F)(F)F)ccc5s4)cc3)c2cc1OCCCN1CCN(C)CC1		1200	2100	> 10000	> 10000		> 10000	> 10000		
COc1cc2c(Nc3ccc(-c4nc5ccccc5s4)cc3O)ncnc2cc1OCCCN1CCN(C)CC1	280	230	270	350	230	4500	> 10000	3600		
COc1cc2ncnc(Nc3ccc(-c4nc5ccccc5s4)cc3F)c2cc1OCCCN1CCN(C)CC1		390	410	4500	360		10000	> 10000		
COc1cc2ncnc(Nc3ccc(-c4nc5ccccc5s4)c(Cl)c3)c2cc1OCCCN1CCN(C)CC1		690	4800	44	510		7700	180		

SMILES	IC50 [1] [nM]	IC50 [2] [nM]	IC50 [3] [nM]	IC50 [4] [nM]	IC50 [5] [nM]	IC50 [6] [nM]	IC50 [7] [nM]	IC50 [8] [nM]	EC50 [9] [nM]	EC50 [10] [nM]
COc1cc2ncnc(Nc3ccc(-c4nc5ccccc5s4)cc3O)c2cc1OC	6900	> 10000	4200	2200						
COc1cc2c(Nc3ccc(-c4nc5ccccc5s4)c(Cl)c3)ncnc2cc1OCCCN1CCN(C)CC1	120	27	78		37	470	3600	38	10000	
COc1cc2ncnc(Nc3ccc(-c4nc5ccccc5s4)cc3C)c2cc1OCCCN1CCN(C)CC1		9400	> 10000	1400	350		> 10000	5900		
COc1cc2ncnc(Nc3ccc(-c4nc5ccccc5s4)cc3)c2cc1OC	6300									
COc1cc2c(Nc3ccc(-c4nc5cc(C(F)(F)F)ccc5s4)cc3)ncnc2cc1OCCCN1CCN(C)CC1	> 10000	60	120	> 10000	3300	> 10000	8200	> 10000	> 10000	> 10000
COc1cc2ncnc(Nc3ccc(-c4nc5cc(Cl)ccc5s4)cc3)c2cc1OCCCN1CCN(C)CC1		400	500	> 10000	4000		9900	> 10000		
COc1cc(-c2nc3ccccc3s2)ccc1Nc1ncnc2cc(OC)c(OCCCN3CCN(C)CC3)cc12		1300	1900	> 10000	6100		> 10000	> 10000		
COc1cc2c(Nc3ccc(-c4nc5ccc(F)cc5s4)cc3)ncnc2cc1OCCCN1CCN(C)CC1	335	26	41	730	235	865	3400	6950	> 10000	> 10000
COc1cc2ncnc(Nc3ccc(-c4nc5ccccc5s4)c(OC)c3)c2cc1OCCCN1CCN(C)CC1		1600	> 10000	15	1400		3800	47		
COc1ccc2nc(-c3ccc(Nc4ncnc5cc(OCCCN6CCN(C)CC6)c(OC)cc45)cc3)sc2c1	690	62	48	200	390	1900	> 10000	130		
COc1cc2c(Nc3ccc(-c4nc5ccccc5s4)cc3OC(F)(F)F)ncnc2cc1OCCCN1CCN(C)CC1	> 10000	290	520	> 10000	590	> 10000	9100	> 10000		
COc1cc2c(Nc3ccc(-c4nc5ccc(Cl)cc5s4)cc3)ncnc2cc1OCCCN1CCN(C)CC1	2500	54	64	260	410	9300	8000	2300		
COc1cc2c(Nc3ccc(-c4nc5ccc(Cl)cc5s4)cc3F)ncnc2cc1OCCCN1CCN(C)CC1	2250	85	90	6200	615	3000	9200	> 10000		
COc1cc2c(N(C)c3ccc(-c4nc5ccccc5s4)c(OC)c3)ncnc2cc1OCCCN1CCN(C)CC1	> 10000	3300	8000		> 10000	> 10000	> 10000			
COc1cc2ncnc(Nc3ccc(-c4nc5ccccc5s4)cc3)c2cc1OCCCN1CCN(C)CC1		110	510				3800	2200		
